Measurements as given in the RNAGym collection of RNA variant scans (doi:10.1126/science.aae0568).
This sample holds only a part of the variants without activity.

B1: tRNA (parent)
chain: GUUCCGUUGGCGUAAUGGUAACGCGUCUCCCUCCUAAGGAGAAGACUGCGGGUUCGAGUCCCGUACGGAACG

Variants of: B1
Assay: yeast fitness relative to wild type (ratio to wild type); higher = fitter; tRNA-Arg(CCU), competitive growth, 37 C, YPD
Outline: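 Amplicons of the tRNA-Arg(CCU) gene were sequenced, 100-nucleotide paired-end, from the start population and from each end population of a pooled yeast competition. The competition, in six parallel replicates, lasted 24 hours in YPD at 37°C. Fitness relative to wild type was calculated from changes in genotype frequencies. Genotypes had to have ≥ 100 starting reads, and estimates < 0.5 were set to 0.5.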

GUUACGUUGGCGUAAUGGUAACGCCACUCCCUCCUAAGGAGAAGACUGCGGGUUCGAGUCACGUACGGAACG and GUUACGAUGGCGUAAUGGUAACGCGUCUCCCUCCUAAGGAGAAGACUGCGGGUUCGAGACCCGUACGGAACG cannot be ordered by yeast fitness: ≤ 0.5 for the first, ≤ 0.5 for the second.

GUUACGAGGGCGUAAUGGUAACGCGUCUCCCUCCUAAGGAGAAGCCUGCGGGUUCGAGUCCCGUACGGAACG and GUUACGAUGGCGUGAUCGUAACGCGUCUCCCUCCUGAGGAGAAGACUGCGGGUUCGAGUCUCGUACGGAACG cannot be ordered by yeast fitness: ≤ 0.5 for the first, ≤ 0.5 for the second.

Going from GUUACGUUGGCGUAAUGGUAACGCGUCUCCCUCCUAAGGAGAAGACUGCGGGUUCGAGUCCCGUACGAAACG to GUUACGUUGGCGUAAUGGUAACGCGUCUCCCUCCUAAGGAGAAGACUGCGGGUUCGAGUCCCGUACGUAACG, the yeast fitness falls from 0.962 to 0.831.

First: GUUACGUUGGCGUAAUGGUAACGCAUCUACCUCCUAGGGAGAAGACUGCCGGUUCGAGACCCGUACGGAACG
Second: GUUACGUUGGCGCAAUGGUAACGCGUCUCCCGCCUAAGGAGAAGACUGCGGGUUCGAGUCCCGUACGGAACG
The yeast fitness of the first is lower: ≤ 0.5 for the first, 0.571 for the second.

Compared with GUUACGUUGGCGAAAUGGUAACGCGUCUCACCCCUAAGGAGAAGACUGCGGGUUCGAGUCGCGUACGCAACG, GUUACGCUGGCGUAAUGGUAACGCGGCUCCCUCCUAAGGAGAAGACUGCGGGUUCGAGUCCCGUCCGGAACG is higher in yeast fitness: ≤ 0.5 for the first, 0.59 for the second.

Compared with GUUACGUUGGCGUAAUGGUAACGCGUCUCCCUCCUAAGGAGAAGACUGCGGGUUCGAGUCCCGUACAGAACG, GUUACGGUGGCCUAAUGGUAACGCGUCUAUCUCUUAAGGAGAAGACUGCGGGUUCGAGUCUCGUAAGGAACG is lower in yeast fitness: 0.781 for the first, ≤ 0.5 for the second.

Going from GUUACGCUGGCGUAGUGGUAACGCGUCUCACUCCUAAGGAGAAGACUGCGGGUUCGCGUCCCGUACGGAACG to GUUACGAUGGCGUAAUGGUAACGCGUCUCCAUCCUAAGGAGAAGACUGCGGGUUCGAGUCCCGUACGGAACG, the yeast fitness rises from ≤ 0.5 to 0.678.

GUUACGUUGGCGAAAUGAUAACGCGUCUCCCUCCUAAGGAGAAGACUGCGGAUUGGAGUCCCGUACGGAACG and GUUACGUUGGCGUAAUGGUAACGCGUCUCCCUCCUAAGGAGAAGACUGCGGCUUCGAGUCCCGUAUGGAACG cannot be ordered by yeast fitness: ≤ 0.5 for the first, ≤ 0.5 for the second.

GUUACGUUGGCGUAAUGGUAACCCGUCUCCCUCCUAAGGAGAAGACUGCGGGUUCGAGUCAUGUAUGGAACG and GUUACGUUGGCGUAAUGGUAACGCGUCUCCCUCCUAAGCAGAAGACUGCGAGUUCGAGUCCCGUACGGAACG cannot be ordered by yeast fitness: ≤ 0.5 for the first, ≤ 0.5 for the second.

Going from GUUACGUUGGCGUAAUGGUAACGCCUCUCCCUCCUAAGGAGAAGACUGCGGGUUCGAGUCCCGUACGGAACG to GUUACGAUGGCGUAAUGGUAACGCGUCUCCUUCCUAAGGAGAAGACUGCGGGUUCGAGUCGCGUACGGAACG, the yeast fitness falls from 0.833 to ≤ 0.5.

Compared with GUUACGUUGGCGUAAUGGUAACGCGUCUCCCUCCUAAGGAGAAGACUGCGGGUUCGAGUCCCGUACUGGACG, GUUACGUUGGCGUAAUGGUAACGCGUCUCCCUCCUAAGGAGAAGACUACGGGUUCGAGUCCCGUCCGGAACG is lower in yeast fitness: 0.751 for the first, 0.618 for the second.

Going from GUUACGUCGGCGUAAUGGUAACGCGUCUCCCUCCUAAGGAGAAGACUGCGGGUUCGAAUCCCGUACGGAACG to GUUACGUUGGCGUAAUGGUAACGCGUCUCCCUCCUAAGGAGAAGACUGCGGCUUCGAGUCCCGUACGGAACG, the yeast fitness rises from ≤ 0.5 to 0.661.

Compared with GUUACGUUGGCGUAAUGGUAACCCGUCUCCCUCCUAAGGAGAAGACUGCGGGUUCGAGUCCCGUACGGAACG, GUUACGUUGGCGUAAUGGUAACGCGUCUCCCUCCUAAGGAGAAGACUGCGGGUUCGAGUCCCAUUCGGAACG is lower in yeast fitness: 0.77 for the first, ≤ 0.5 for the second.

Going from GUUACGUUGGCGUAAUGGUAACCCGUCUCCUUCGUAAGGAGAGGCCUGCGGGUUCGUGUCCCGUACGGAACG to GUUACGCUGGCGUAAUGGUAACGCGUCUCCCUCCUAAGGAAAAGACUGAGGGUUCGAGUCCCGUACGGAACG, the yeast fitness rises from ≤ 0.5 to 0.504.

First: GUUACGAUGGCGUGAUCGUAACGCGUCUCCCUCCUAAGGAGAAGACUGCGGGUUCGAGUCUCGUACGGAACG
Second: GUUACGUUGGCGUAAUGGUAACGCGUCUCCCUCCUAAAGAGAAGACUGCGGGUUGGAGUCCCGUACGGAACG
The yeast fitness of the first is higher: 0.543 for the first, ≤ 0.5 for the second.

Going from GUUACGUUGGCGUAAUGGUAACGCGUCUCCCUCCUAAGGAGAAGACUGCGGCUUCGCGUCCCCUACGGAACG to GUUACGUUGGCGUAAUGGUAACGCGUCUCCCUCCUAAGGAGAAGACUGCGGGUUCGAGUCCCUUACGGAACG, the yeast fitness rises from 0.56 to 0.624.

Going from GUUACGUUGGCGUAAUGGUAACGCGUCUCCCUCCUAAGGAGAAGACUGCGGGUUCGAGUCCCAUACGGAACG to GUUACGUUGGCGUAAUGGUAACGCGUCUCCCUCCUAAGAAGAAGACUGCGGGUUCGAGUCCCGUACGGAACG, the yeast fitness falls from 0.938 to 0.914.

GUUACGAUGGUGUAAUGGUAACGCGUCUCCUUCCUAAGGAGAAGACUGCGGGUUCGAGACCCGUACGGAACG and GUUACGUUGGCGUAAUGGUAACGCGUCUCCCUCCUAAGGAGAAGACUGCGGGUUCCAGUCCCGUAUGGAACG cannot be ordered by yeast fitness: ≤ 0.5 for the first, ≤ 0.5 for the second.

Compared with GUUACGUUGGCGUAAUGGUAACGCGUCUCCCUCCUAAGGAGAAGACUACGGGUUCGAGUCCCGUACGGAACG, GUUACGUCGGCGUAAUGGAAACGCGUUUCCCUCCUAACGAGAAGACUGCGGGUUUGAGUCCCGUACGGAACG is lower in yeast fitness: 0.964 for the first, ≤ 0.5 for the second.
